Laboratory results from the RNAGym collection of RNA variant scans (doi:10.1101/gad.245936.114).
This sample holds only a part of the variants without activity.

B1: tRNA (parent)
chain: CUCUCGGUAGCCAAGUUGGUUUAAGGCGCAAGACUUUAAUUUAUCACUACGAAAUCUUGAGAUCGGGCGUUCGACUCGCCCCCGGGAGAUUUUUUCCUCGAGCAA

Variants of: B1
Test: nonsense suppression (GFP-seq) (ratio to wild type); higher = more function; SUP4oc tRNA, yeast GFP reporter sort-seq
How it was run: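 To measure nonsense suppression, tRNA variants from a library carrying ~3% random mutations were integrated into the yeast genome alongside RFP and a GFP ochre reporter under galactose control. Growth took place in raffinose/galactose medium supplemented with 80 mg/L adenine, followed by sorting into GFP/RFP bins and Illumina sequencing of each bin (phred ≥30). For each variant with ≥100 reads and ≥30 cells, the bin median GFP/RFP values were weighted by its estimated cell share per bin and referenced to the unmutated parent tRNA.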

Compared with C5U A9G, U4C G86A is higher in nonsense suppression: 0.0324 for the first, 1.09 for the second.

First: U4C G86C
Second: U4G C68G
The nonsense suppression of the first is higher: 0.162 for the first, 0.0622 for the second.

G6A G19C G67C A87G and U4C C11A A33G A74U cannot be ordered by nonsense suppression: at most 0.026 for the first, at most 0.026 for the second.

Going from U4C to U4A, the nonsense suppression rises from 0.585 to 0.693.

Compared with U4G, G6A U55C is lower in nonsense suppression: 1.16 for the first, 0.262 for the second.

G6A U55A and G6A U55G cannot be ordered by nonsense suppression: at most 0.026 for the first, at most 0.026 for the second.

Compared with U4A G18A C77A, U4G U76A is higher in nonsense suppression: at most 0.026 for the first, 0.109 for the second.

Compared with U4A U17A U22C, U4C G15A U21A is higher in nonsense suppression: 0.0499 for the first, 0.214 for the second.

Compared with U4A U20C C83A, U4A U20A is higher in nonsense suppression: at most 0.026 for the first, 0.072 for the second.

U4G G6U U21C U55C C79G and C5U U22C U57C A74C cannot be ordered by nonsense suppression: at most 0.026 for the first, at most 0.026 for the second.

First: U4A G7U U76A
Second: U4C G6U
The nonsense suppression of the first is lower: at most 0.026 for the first, 0.959 for the second.

First: U4C G85A
Second: U4C A24U
The nonsense suppression of the first is lower: 0.625 for the first, 0.84 for the second.

First: U4C A24C
Second: U4C A24G
The nonsense suppression of the first is higher: 1.06 for the first, 0.31 for the second.

First: U4C C12U
Second: C5U A62U G69C A87U
The nonsense suppression of the first is higher: 0.745 for the first, at most 0.026 for the second.

First: U4G A23C G26U A62U G69C G84U
Second: U4C G61A
The nonsense suppression of the first is lower: 0.116 for the first, 1.25 for the second.

First: U4C G61C
Second: U4C G61U
The nonsense suppression of the first is lower: 0.86 for the first, 1.02 for the second.

U4A U21G C79U and C5G A13G G78U cannot be ordered by nonsense suppression: at most 0.026 for the first, at most 0.026 for the second.

First: U4C C11U
Second: U4G G61A
The nonsense suppression of the first is lower: 0.109 for the first, 0.189 for the second.

Going from U4G G61U to G6A A13U, the nonsense suppression falls from 0.804 to 0.0458.

G6A A13G and C5A C27G G73A cannot be ordered by nonsense suppression: at most 0.026 for the first, at most 0.026 for the second.

Compared with C5G C12G, U4A C5G G59A is lower in nonsense suppression: 0.174 for the first, at most 0.026 for the second.

Compared with U4G C12G, C5U C80G is lower in nonsense suppression: 0.0311 for the first, at most 0.026 for the second.

Going from C5U U17C to U4C A14U, the nonsense suppression falls from 0.0495 to 0.0343.

First: U4C C34G C82U
Second: U4A U57A
The nonsense suppression of the first is higher: 0.179 for the first, at most 0.026 for the second.

Going from C5U A30U to U4C A60C, the nonsense suppression rises from 0.138 to 1.04.

C5G A33G G65A G66C and G6C G15A cannot be ordered by nonsense suppression: at most 0.026 for the first, at most 0.026 for the second.

Compared with U4G U17G G69A, U4C G6U G28A is higher in nonsense suppression: at most 0.026 for the first, 0.427 for the second.

C5A U8C and C5A U8A cannot be ordered by nonsense suppression: at most 0.026 for the first, at most 0.026 for the second.

Going from U4G A33G to U4C A9G U22G, the nonsense suppression rises from 0.0332 to 0.202.

Going from U4A U17G G69A G78U to U4A C11U, the nonsense suppression rises from at most 0.026 to 0.0306.

Compared with U4C A13U G78A, C5U U55C G88A is lower in nonsense suppression: 0.424 for the first, at most 0.026 for the second.

First: C5A U55C A89G
Second: U4C A9G G15A A30U
The nonsense suppression of the first is lower: at most 0.026 for the first, 0.0449 for the second.

C5G U55C G69C G86U and G6A A23G G25C U63C C80G cannot be ordered by nonsense suppression: at most 0.026 for the first, at most 0.026 for the second.

Going from U4G G18C A24G G61C C81A to C5U G66U G78A, the nonsense suppression falls from 0.057 to at most 0.026.

Compared with U4G A30U, G6A A24U is lower in nonsense suppression: 0.0386 for the first, 0.0308 for the second.

Compared with G6A A24G, C5G A13U G19U U35G A87G is lower in nonsense suppression: 0.0293 for the first, at most 0.026 for the second.

Going from U4C G78C to U4C G78U, the nonsense suppression rises from 1.06 to 1.12.

Going from U4C G78A to C5U G19C U35A A89G, the nonsense suppression falls from 0.978 to at most 0.026.

Going from G6A A13G U20G C34A G73A to U4A G67C C68U, the nonsense suppression falls from 0.0802 to at most 0.026.

U4A A13C U70C C82U and U4C U55A G67A C79G C83G cannot be ordered by nonsense suppression: at most 0.026 for the first, at most 0.026 for the second.

First: C5G G78U
Second: U4G U20C A33G
The nonsense suppression of the first is lower: 0.0283 for the first, 0.0309 for the second.

Going from G6A U63G C81U to U4G C5U, the nonsense suppression rises from at most 0.026 to 0.0955.

Compared with C5U C79U, C5U U8A A9C G10C C12U G25U A31G is lower in nonsense suppression: 0.0439 for the first, at most 0.026 for the second.

Compared with C5U A13C, U4C C80U is higher in nonsense suppression: 0.0679 for the first, 0.651 for the second.

U4A G19U and G6A G7U A54C cannot be ordered by nonsense suppression: at most 0.026 for the first, at most 0.026 for the second.

First: U4C C12G C64G G66C
Second: U4C U20C
The nonsense suppression of the first is lower: at most 0.026 for the first, 1.05 for the second.

Compared with U4G A13G U16C, C5U A60C is higher in nonsense suppression: 0.0797 for the first, 0.0867 for the second.

C5U G28C A30G A33U and C5A A13C U58A C81A cannot be ordered by nonsense suppression: at most 0.026 for the first, at most 0.026 for the second.

Going from U4G G7A to C5U G6U G84C, the nonsense suppression falls from 0.0974 to at most 0.026.

U4G G18C G28A A74G and C5A G15A A33G cannot be ordered by nonsense suppression: at most 0.026 for the first, at most 0.026 for the second.

Going from U4A G10A U21G G28C to U4C A33G, the nonsense suppression rises from at most 0.026 to 0.0434.

First: C5A U8C A9U C80A
Second: C5U G85A
The nonsense suppression of the first is lower: at most 0.026 for the first, 0.08 for the second.

First: C5U G85U
Second: C5U A31G U71C
The nonsense suppression of the first is higher: 0.0303 for the first, at most 0.026 for the second.

First: C5A U16G G88U
Second: C5A A30G
The nonsense suppression of the first is lower: at most 0.026 for the first, 0.0272 for the second.

C5G G25C G69C C80A and C5U A23G G26C G78A cannot be ordered by nonsense suppression: at most 0.026 for the first, at most 0.026 for the second.

First: U4A A23G
Second: C5G A74G
The nonsense suppression of the first is higher: 0.288 for the first, at most 0.026 for the second.

Going from U4G U20G to U4G U20A, the nonsense suppression falls from 0.834 to 0.0644.

C5A A23C A31G G61A and U4G A23U A24C A33U G67A G84C A87G G88C cannot be ordered by nonsense suppression: at most 0.026 for the first, at most 0.026 for the second.

Compared with C5G G6A A33U U35G U70C, G6A C81U is higher in nonsense suppression: at most 0.026 for the first, 0.0651 for the second.

Going from G6C C12G C72G C75U G85C to C5U G61A, the nonsense suppression rises from at most 0.026 to 0.0314.

C5G G61A and U4A U21A G66U cannot be ordered by nonsense suppression: at most 0.026 for the first, at most 0.026 for the second.

Going from G6A A31C A60C C72A G86A to U4G C79U, the nonsense suppression rises from at most 0.026 to 0.173.

First: C5G G6C A9C A89C
Second: C5G G84U
The nonsense suppression of the first is lower: at most 0.026 for the first, 0.475 for the second.

G6C C34G A54U and C5A A30U C68A cannot be ordered by nonsense suppression: at most 0.026 for the first, at most 0.026 for the second.

Compared with U4A U22G, C5A G7U U20G A74U is lower in nonsense suppression: 0.155 for the first, at most 0.026 for the second.

Going from U4A A30G to C5U U63A, the nonsense suppression rises from 0.0267 to 0.0305.

Compared with U4C G15A, C3U U76A is lower in nonsense suppression: 0.746 for the first, 0.0398 for the second.

Going from C3U U76C to C5G G59A A62C, the nonsense suppression falls from 0.17 to at most 0.026.

Going from U4A C79U to C5U U21A, the nonsense suppression falls from 0.0353 to at most 0.026.

Compared with U4C G25C, U4C G25A is lower in nonsense suppression: 0.723 for the first, 0.162 for the second.

C5A C64A C77A and C5G U57G U71G cannot be ordered by nonsense suppression: at most 0.026 for the first, at most 0.026 for the second.

Compared with C5A G18U U76C G86A, U4C C68U U76C is higher in nonsense suppression: at most 0.026 for the first, 1.13 for the second.

Compared with U4C A9C G84A, U4C U17G G25C G66U U70C G84U is lower in nonsense suppression: 0.0602 for the first, at most 0.026 for the second.

First: U4A A24U
Second: U4A U16G
The nonsense suppression of the first is lower: 0.0458 for the first, 0.247 for the second.

First: U4A U16A
Second: C5G U55C U70C
The nonsense suppression of the first is higher: 0.215 for the first, at most 0.026 for the second.

C5U C68U and G6C A9U G65U G85C cannot be ordered by nonsense suppression: at most 0.026 for the first, at most 0.026 for the second.

C5A U58A G78C and C5U A62C G65C U70G U71A cannot be ordered by nonsense suppression: at most 0.026 for the first, at most 0.026 for the second.

U4A C12U and C5U C83G cannot be ordered by nonsense suppression: at most 0.026 for the first, at most 0.026 for the second.

U4C U58G A74C and U4C U71C cannot be ordered by nonsense suppression: at most 0.026 for the first, at most 0.026 for the second.

Going from U4G G85C to U4C C83U, the nonsense suppression rises from 0.813 to 1.17.

Compared with U4G A14U G26A, U4C G73A is higher in nonsense suppression: at most 0.026 for the first, 1.04 for the second.

U4A C83G G88C and U4C U22G G26U G73C G78C cannot be ordered by nonsense suppression: at most 0.026 for the first, at most 0.026 for the second.

U4C G59A and U4C U35A C83A cannot be ordered by nonsense suppression: at most 0.026 for the first, at most 0.026 for the second.

U4C U63G showed a nonsense suppression of 0.0946.
